Converted amounts (≈) assume the structure as drawn. Where only a bound is given, the exact number is not on record here.

In series [1] the test system is Staphylococcus aureus. Kind of series: Potentiation of cefazolin-induced antibacterial activity against methicillin-resistant Staphylococcus aureus ATCC BAA-44 assessed as compound concentration required in combination with cefazolin to return MRSA sensitive concentration below 8 ug/ml after overnight incubation. Type of series: functional. Put shortly:
(§1)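 Antibiotic held at fixed final level in MHB (amoxicillin/clavulanic acid 4/2 μg/mL; cefazolin 8 μg/mL); test compound (10 mg/mL DMSO stock) 2-fold serially diluted from 64 μg/mL top; final inoculum OD600 0.001; overnight at 37 °C with shaking; MRC = lowest compound concentration with no visible growth.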

Series [2] deals with Staphylococcus aureus. Kind of series: Potentiation of amoxicillin/clavulanic acid-induced antibacterial activity against methicillin-resistant Staphylococcus aureus NRS100 assessed as compound concentration required in combination with amoxicillin/clavulanic acid to return MRSA sensitive concentration below 4 ug/ml after overnight incubation. Format: functional. Put shortly:
as §1

The test system of series [3] is Staphylococcus aureus. Nature of the series: Antibacterial activity against methicillin-resistant Staphylococcus aureus NRS100 after 18 hrs by broth microdilution method. On the technique in general: Broth dilution looks for growth in wells or tubes with falling amounts of substance.
The nature of series [4]: Cytotoxicity against human HeLa cells after 24 hrs by CellTiter-Glo luminescent cell viability assay. Type of series: toxicity, cell-based. Put shortly:
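HeLa cells seeded at 20 000 cells/well in DMEM with 10% FCS and 1% penicillin/streptomycin, grown 16 h at 37 °C in 5% CO2. Medium then replaced and compounds added in DMSO (1 μL per 100 μL), final 0.5–32 μg/mL, triplicate. After 24 h at 37 °C, plates equilibrated to room temperature and CellTiter-Glo luminescence read.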
(Cellular ATP, detected with luciferase, serves as a proxy for viable cell number.)

The term GI50 denotes the concentration giving 50% growth inhibition. The low end stands for greater sensitivity of the cells, the high end for lower sensitivity of the cells. `C=C1CCCC[C@@]23N(C(=N)N)CC[C@@]12c1c(C)cc(C)cc1N3C`: the MRC in the series with Staphylococcus aureus [1] stood at 16 µg/mL; in the series on Staphylococcus aureus [2], 32 µg/mL. Also, the MIC in the series on Staphylococcus aureus [3] is more than 64 µg/mL. Also, the GI50 at 24 h in series [4] is 19 µg/mL (≈ 58.6 µM).
In the case of `C=C1CCCC[C@@]23N(C(C)=O)CC[C@@]12c1c(C)cc(C)cc1N3C`, the MRC in the series with Staphylococcus aureus [1] and in the series on Staphylococcus aureus [2] was 32 µg/mL each time. Further, the MIC in the series with Staphylococcus aureus [3] is more than 64 µg/mL. In series [4], the GI50 at 24 h is 15 µg/mL (≈ 46.2 µM).
For the molecule `C=C1CCCC[C@@]23N(C(=O)NCC)CC[C@@]12c1c(C)cc(C)cc1N3C`, the MRC with Staphylococcus aureus [1] and in the series on Staphylococcus aureus [2] was more than 64 µg/mL each time. In the series on Staphylococcus aureus [3], the MIC is more than 64 µg/mL. In series [4], the GI50 at 24 h worked out at 51 µg/mL (≈ 144 µM).
For `C=C1CCCC[C@@]23N(C(=O)OCC)CC[C@@]12c1cc(F)ccc1N3C`, the MRC in the series on Staphylococcus aureus [1] and in the series with Staphylococcus aureus [2] was more than 64 µg/mL each time. Also, the MIC with Staphylococcus aureus [3] was more than 64 µg/mL. Also, in series [4], the GI50 at 24 h is more than 64 µg/mL.
For the molecule `C=C1CCCC[C@]23Nc4cc(C)cc(C)c4[C@]12CCN3C(=O)OC`, the MRC was 4 µg/mL in the series on Staphylococcus aureus [1] and 8 µg/mL with Staphylococcus aureus [2]. The molecule also showed an MIC against Staphylococcus aureus [3] of more than 64 µg/mL. For the same molecule, in series [4], the GI50 at 24 h was found to be 28 µg/mL (≈ 85.8 µM).
In the same order, the values of `C=C1CCCC[C@@]23N(C(=O)OC)CC[C@@]12c1cc(C)ccc1N3C` are 8 µg/mL, 4 µg/mL, more than 64 µg/mL and 27 µg/mL (≈ 82.7 µM).
The like results for `C=C1CCC[C@@]23N(C(=O)OCC)CC[C@@]12c1cc(C)ccc1N3C` were, in that order, 64 µg/mL, 32 µg/mL, more than 64 µg/mL and 43 µg/mL (≈ 132 µM).
In the same order, the values of `C=C1CCCC[C@@]23N(C(=O)OC(C)(C)C)CC[C@@]12c1c(C)cc(C)cc1N3C` are 8 µg/mL, 4 µg/mL, more than 64 µg/mL and 47 µg/mL (≈ 123 µM).
With `C=C1CCC[C@@]23N(C(=O)OC)CC[C@@]12c1cc(Cl)ccc1N3C`, the MRC with Staphylococcus aureus [1] turned out to be 16 µg/mL; in the series with Staphylococcus aureus [2], 8 µg/mL. Moreover, the MIC in the series on Staphylococcus aureus [3] was more than 64 µg/mL. Besides, the GI50 at 24 h in series [4] came out at 41 µg/mL (≈ 123 µM).
The like results for `C=C1CCCC[C@@]23N(C(=O)OC)CC[C@@]12c1ccccc1N3C` were, in that order, more than 64 µg/mL, more than 64 µg/mL, more than 64 µg/mL and 30 µg/mL (≈ 96 µM).
The like results for `C#CCN1c2cc(C)cc(C)c2[C@@]23CCN(C(=O)OC)[C@@]12CCCCC3=C` were, in that order, 64 µg/mL, 64 µg/mL, more than 64 µg/mL and 17 µg/mL (≈ 46.6 µM).
The like results for `C=C1CCCC[C@@]23N(C)CC[C@@]12c1c(C)cc(C)cc1N3C` were, in that order, 8 µg/mL, 16 µg/mL, more than 64 µg/mL and 20 µg/mL (≈ 67.5 µM).
For `C=C1CCCC[C@@]23N(C(=O)OCc4ccccc4)CC[C@@]12c1c(C)cc(C)cc1N3C`, the MRC was more than 64 µg/mL in the series on Staphylococcus aureus [1] and 64 µg/mL with Staphylococcus aureus [2]. Also, the MIC with Staphylococcus aureus [3] was more than 64 µg/mL. In series [4], this molecule returned a GI50 at 24 h of more than 64 µg/mL.
For the molecule `C=C1CCCC[C@@]23N(C(=O)CCC(=O)O)CC[C@@]12c1c(C)cc(C)cc1N3C`, the MRC in the series on Staphylococcus aureus [1] and in the series with Staphylococcus aureus [2] was more than 64 µg/mL each time. Further, the MIC in the series with Staphylococcus aureus [3] is more than 64 µg/mL. In series [4], this molecule had a GI50 at 24 h of more than 64 µg/mL.
For `C=C1CCCC[C@@]23N(CC)CC[C@@]12c1c(C)cc(C)cc1N3C`, the MRC in the series on Staphylococcus aureus [1] stood at 8 µg/mL; in the series on Staphylococcus aureus [2] it was 32 µg/mL. In the series on Staphylococcus aureus [3], this molecule showed an MIC of more than 64 µg/mL. This molecule also had a GI50 at 24 h in series [4] of 18 µg/mL (≈ 58 µM).
The like results for `C=C1CCCC[C@@]23N(C(N)=O)CC[C@@]12c1c(C)cc(C)cc1N3C` were, in that order, 64 µg/mL, 64 µg/mL, more than 64 µg/mL and 19 µg/mL (≈ 58.4 µM).

The values are drawn from ChEMBL document CHEMBL3877254, “Tetracyclic indolines as a novel class of β-lactam-selective resistance-modifying agent for MRSA” (Eur J Med Chem, 2017).
